The source of these data is ChEMBL document CHEMBL3853323, “Small Antimicrobial Agents Based on Acylated Reduced Amide Scaffold” (J Med Chem, 2016).

Data set [1] has as its system Staphylococcus epidermidis. The data set is described as follows: Antibacterial activity against methicillin-resistant Staphylococcus epidermidis RP62A after 16 to 20 hrs by two fold serial dilution method. The class given is functional. The method in brief: (§1)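 Broth MIC: the lowest concentration giving complete growth inhibition after 20 h. Run at least three times, in duplicate each time.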

Data set [2] can be described thus: Cytotoxicity against human K562 cells assessed as cell viability after 24 hrs by MTT assay. The class given is toxicity, cell-based. The method in brief:
(§2)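 Cells seeded at 5×10^4 per well and left 12 h, then exposed 24 h to compound at 100, 50, 25, 12.5 or 6.25 μg/mL diluted in medium. Medium replaced, MTT added for 4 h, solubilized 12 h at 37 °C, A550 read; viability % = (A − Ablank)/(Acontrol − Ablank) × 100. Run at least three times.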

Data set [3] can be described thus: Hemolytic activity in human RBC after 1 hr. The class given is ADME, cell-based, Erythrocyte. The following applies: human red blood cells. The essentials: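 Fresh K2EDTA human RBCs, PBS-washed, as 5% v/v suspension mixed 1:1 with compound dilutions, 37 °C for 1 h. Supernatant after centrifugation diluted in PBS, A540 read. % hemolysis relative to 2% Triton X-100 (positive) and PBS (negative). At least three runs, each in duplicate.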

A further data set relates to Enterococcus faecalis. The data set is described as follows: Antibacterial activity against vancomycin resistant Enterococcus faecalis ATCC 700802 after 16 to 20 hrs by two fold serial dilution method. The class given is functional. The method in brief:
as §1

Data set [4] relates to Escherichia coli. The data set is described as follows: Antibacterial activity against Escherichia coli ATCC 25922 after 16 to 20 hrs by two fold serial dilution method. The class given is functional. The essentials:
(§3)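 MIC as lowest concentration giving complete inhibition of growth after 20 h; at least three independent experiments, each in duplicate.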

Data set [5] concerns Staphylococcus aureus. The experiment in a line: Antibacterial activity against methicillin-resistant Staphylococcus aureus ATCC 33591 after 16 to 20 hrs by two fold serial dilution method. The class given is functional. The method in brief: as §1
The nature of data set [6]: Cytotoxicity against human HK2 cells assessed as cell viability after 24 hrs by MTT assay. The class given is toxicity, cell-based, HK-2. The essentials: as §2
Background: Tetrazolium assays rely on reduction of a dye to a coloured formazan, in cell work by metabolically active cells.

The subject of a further data set is Pseudomonas aeruginosa. The data set is described as follows: Antibacterial activity against Pseudomonas aeruginosa ATCC 27853 after 16 to 20 hrs by two fold serial dilution method. The class given is functional. The essentials:
as §3

The next data set relates to Klebsiella pneumoniae. The experiment in a line: Antibacterial activity against Klebsiella pneumoniae ATCC 13383 after 16 to 20 hrs by two fold serial dilution method. The class given is functional. The method in brief: as §3
Another data set deals with Rattus norvegicus. The data set is described as follows: Antiinflammatory activity in methicillin-resistant Staphylococcus aureus induced ventilator-associated pneumonia bearing Wistar rat model assessed as reduction in TNF-alpha levels in bronchoalveolar lavage fluid at 10 mg/kg, iv measured after 1 to 3 days by ELISA. The class given is functional, organism-based. The essentials: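 Same MRSA pneumonia rat model with 10 mg/kg i.v. tail-vein dosing. Rats were sacrificed and exsanguinated. Lungs were lavaged through a tracheal needle with 1 mL sterile PBS for six cycles. Specimens were homogenized and TNF-α was measured by ELISA.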

For data set [7], the system named is Staphylococcus aureus. The data set is described as follows: Bactericidal activity against methicillin-resistant Staphylococcus aureus ATCC 33591 assessed as disruption of bacterial membrane at 25 ug/ml after 2 hrs by propidium iodide staining based fluorescence microscopy. The class given is functional. The essentials:
(§4)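 Mid-log MRSA was exposed to compound at 37 °C for 2 h, pelleted and washed three times in PBS. Cells were stained sequentially with PI (5 µg/mL) and DAPI (10 µg/mL), 15 min each on ice in the dark. Imaged with a 100× oil objective; DAPI channel 460 nm, PI channel 620 nm.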

The subject of data set [8] is Acinetobacter baumannii. The experiment in a line: Inhibition of biofilm formation in Acinetobacter baumannii at 2 ug/ml incubated overnight by crystal violet staining based assay. The class given is functional. The essentials: (§5)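 Overnight culture diluted 1:100 into 10% MHII broth, incubated with compound overnight at 37 °C. Growth read at OD600, then biomass stained with crystal violet; CV OD divided by growth OD and normalized to untreated control. Triplicate, mean ± STDEV.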

Data set [9] can be described thus: Selectivity ratio of IC50 for human HK2 cells to MIC for methicillin-resistant Staphylococcus aureus ATCC 33591. The class given is ADME, cell-based.
Data set [10] is described as follows: Selectivity ratio of IC50 for human K562 cells to MIC for methicillin-resistant Staphylococcus aureus ATCC 33591. The class given is ADME, cell-based.
For data set [11], the system named is Staphylococcus aureus. The experiment in a line: Antibacterial activity against methicillin-resistant Staphylococcus aureus ATCC 33591 at 0.5 times MIC after 14 passages. The class given is functional. The method in brief: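 Resistance passaging: the starting MIC was measured as in the MIC assay. Bacteria from the 1/2 MIC well seeded the next day's assay. Repeated daily for 14 passages.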

Data set [12] has as its system Escherichia coli. The data set is described as follows: Inhibition of biofilm formation in Escherichia coli ATCC 25922 at 0.6 ug/ml incubated overnight by crystal violet staining based assay. The class given is functional. The method in brief: as §5
The subject of data set [13] is Acinetobacter baumannii. The experiment in a line: Inhibition of biofilm formation in Acinetobacter baumannii at 0.6 ug/ml incubated overnight by crystal violet staining based assay. The class given is functional. The method in brief: as §5
The test system of data set [14] is Staphylococcus aureus. The data set is described as follows: Bactericidal activity against methicillin-resistant Staphylococcus aureus ATCC 33591 for 10 mins to 2 hrs by time kill assay. The class given is functional. The method in brief: (§6)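 MRSA grown to mid-log in TSB was diluted to 10^6 CFU/mL. […] Samples were diluted 10^2–10^4-fold and plated on TSB agar. CFU were counted after overnight incubation at 37 °C and plotted against time.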

In data set [15] the test system is Staphylococcus aureus. The data set is described as follows: Bactericidal activity against methicillin-resistant Staphylococcus aureus ATCC 33591 assessed as disruption of bacterial membrane at 25 ug/ml after 2 hrs by DAPI staining based fluorescence microscopy. The class given is functional. The method in brief: as §4
The subject of data set [16] is Staphylococcus aureus. The data set is described as follows: Antibacterial activity against methicillin-resistant Staphylococcus aureus induced ventilator-associated pneumonia bearing Wistar rat model assessed as reduction in lung infiltrated proinflammatory cells at 10 mg/kg, iv measured after 1 to 3 days by hematoxylin and eosin staining based light microscopy. The class given is functional, organism-based. The essentials: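 Male Wistar rats (6‒8 weeks, ~200 g) were fasted at least 12 h and given urethane 1 g/kg i.p. Pneumonia was induced by slow intratracheal injection of 100 μL PBS with 2×10^5 CFU/mL MRSA under mechanical ventilation. Compound was given at 10 mg/kg i.v. via tail vein. H&E-stained lung sections were scored for neutrophil infiltration and alveolar integrity over time, five random sections each.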

Data set [17] has as its system Staphylococcus aureus. The experiment in a line: Bactericidal activity against methicillin-resistant Staphylococcus aureus ATCC 33591 at 25 to 50 ug/ml for 10 mins to 2 hrs by time kill assay. The class given is functional. The essentials: as §6
Data set [18] deals with Escherichia coli. The data set is described as follows: Inhibition of biofilm formation in Escherichia coli ATCC 25922 at 2 ug/ml incubated overnight by crystal violet staining based assay. The class given is functional. The method in brief:
as §5

In brackets after ≈: the same amount, converted by molar mass. Activity calls are given as the source filed them. No cut-off for these calls is given here.

In the case of `N=C(N)NCCC[C@H](N)C(=O)N[C@@H](Cc1ccccc1)CN(CC(=O)NCc1cccc2ccccc12)C(=O)c1ccc2ccccc2c1`, the minimum inhibitory concentration (MIC) (in general, the lowest concentration that inhibits growth of the organism) in data set [1] was 12.5 µg/mL (≈ 19 µM); against Enterococcus faecalis it was 25 µg/mL (≈ 38 µM); against Escherichia coli [4], 50 µg/mL (≈ 76 µM); in the data set on Staphylococcus aureus [5] it was 25 µg/mL (≈ 38 µM); with Pseudomonas aeruginosa, 25 µg/mL (≈ 38 µM); in the data set on Klebsiella pneumoniae, 25 µg/mL (≈ 38 µM). Also, the half-maximal inhibitory concentration (IC50) at 24 h in data set [2] and in data set [6] was more than 100 µg/mL in each case. In addition, the 50% haemolytic concentration (HC50) (usually the concentration that lyses half of the red blood cells) at 1 h in data set [3] came out at 300 µg/mL.
For `NCCCC[C@H](N)C(=O)N[C@@H](Cc1ccccc1)CN(CC(=O)NCC12CC3CC(CC(C3)C1)C2)C(=O)CC12CC3CC(CC(C3)C1)C2`, the result in the data set with Rattus norvegicus, in the data set with Staphylococcus aureus [7], in the data set on Staphylococcus aureus [11], in the data set with Staphylococcus aureus [15], with Staphylococcus aureus [16] and in the data set on Staphylococcus aureus [17] was Active. The inhibition result in the data set with Acinetobacter baumannii [8] and with Escherichia coli [18] was “Active” each time. For the same compound, the selectivity ratio in data set [9] and in data set [10] was more than 50 in each case. Further, the minimum inhibitory concentration (MIC) in data set [1] is 3.12 µg/mL (≈ 4.73 µM); against Enterococcus faecalis it was 6.25 µg/mL (≈ 9.47 µM); in the data set with Escherichia coli [4], 3.12 µg/mL (≈ 4.73 µM); against Staphylococcus aureus [5] it was 1.56 µg/mL (≈ 2.36 µM); with Pseudomonas aeruginosa, 6.25 µg/mL (≈ 9.47 µM); against Klebsiella pneumoniae, 6.25 µg/mL (≈ 9.47 µM). Further, the values for the IC50 at 24 h in [2] and in [6] were 83.2 µg/mL (≈ 126 µM) and 86.3 µg/mL (≈ 131 µM), respectively. This compound displayed an HC50 at 1 h in data set [3] of 85 µg/mL. The inhibition at 0.6 µg/mL in the data set on Escherichia coli [12] and with Acinetobacter baumannii [13] was more than 50% throughout. Also, the Activity result in the data set on Staphylococcus aureus [14] is “Dose-dependent effect”.
